Where only a bound is given, the exact number is not on record here.

Data set [1] in a line: Plasma pharmacokinetics in mice. As to conditions: BALB/c mouse, IV. It counts as in vivo. The method, boiled down: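 Balb/c mice received a single IV or oral-gavage dose, with low-dose isoflurane restraint for gavage. Each mouse gave one time point: 3 mice per point, 10 time points. Blood was taken by cardiac puncture under deep isoflurane anaesthesia, and plasma was assayed for parent compound by validated LC-MS/MS.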

The nature of data set [2]: Microsomal stability.
Data set [3] is described as follows: Plasma stability, mouse plasma.
The conditions of data set [4]: IV doses 30–60 mg/kg, within 5 min, Male CD1 mice; cited from earlier work.

In general, amount remaining refers to what is left of the initial amount, in per cent. High values mean greater stability, low ones a greater loss. With `CC(C)C[C@H](NC(=O)[C@H](Cc1ccccc1)NC(=O)CNC(=O)CNC(=O)[C@@H](N)Cc1ccc(O)cc1)C(=O)O` [Compound 1, Leu-enkephalin], the “time until completely consumed in plasma” value in data set [1] was not above 5 min. Also, the microsomal degradation result in data set [2] (in the absence of NADPH) is “slowly degraded”. Further, the material metabolized in data set [2] (mouse, rat and human NADPH-charged microsomes, 2 h, 0.50 μM) is on record as 38–50%. The same compound displayed an amount remaining at 4 h, 50 μM in data set [3] of more than 90%.
For [D-Pen^2,D-Pen^5]-enkephalin [DPDPE], in data set [4], the “in vivo antinociceptive activity (hotplate)” value is reported as “demonstrated in vivo antinociceptive activity”.

These data come from PMC6051889 (ACS chemical neuroscience, 2018).
